Data set [1] in a line: Half life in human microsomes at 1 uM incubated for 5 to 60 mins in presence of NADPH by LC-MS/MS analysis. The format is ADME, Microsome.
A short description of data set [2]: Solubility of compound in 2% DMSO by LC-MS/MS analysis. Type of data set: physicochemical.
In data set [3] the target is T1, Inositol hexakisphosphate kinase 1 (Homo sapiens, UniProt Q92551). Description: Binding affinity to IP6K1 (unknown origin) assessed as change in melting temperature by SYPRO orange dye-based assay. Summed up:
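Thermal shift format. Purified IP6K1 heated across a temperature gradient with the ligand at several concentrations. Binding read as the rise in protein melting temperature, including the maximal Tm shift (TmMax).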
Target sequence in this assay (Q92551 whole entry, looked up): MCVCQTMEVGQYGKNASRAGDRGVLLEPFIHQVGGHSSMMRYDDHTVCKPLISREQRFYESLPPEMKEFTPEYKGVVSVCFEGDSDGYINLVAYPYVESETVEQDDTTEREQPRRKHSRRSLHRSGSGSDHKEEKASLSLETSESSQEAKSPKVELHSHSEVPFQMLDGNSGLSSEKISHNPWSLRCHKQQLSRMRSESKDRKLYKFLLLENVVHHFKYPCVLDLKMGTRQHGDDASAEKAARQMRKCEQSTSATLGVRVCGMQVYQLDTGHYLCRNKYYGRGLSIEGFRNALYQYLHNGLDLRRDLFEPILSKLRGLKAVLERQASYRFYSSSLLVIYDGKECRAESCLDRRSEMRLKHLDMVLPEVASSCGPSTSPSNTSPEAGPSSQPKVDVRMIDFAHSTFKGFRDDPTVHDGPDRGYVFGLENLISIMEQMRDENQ

Data set [4] deals with T1, Inositol hexakisphosphate kinase 1. Nature of the data set: Inhibition of IP6K1 (unknown origin) incubated for 30 mins using IP6 as substrate in presence of ATP by ADP-Glo reagent based luminescence assay. The conditions noted are these: read-out: pIC50 (converted). Summed up: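 Luminescent ADP-Glo Max format adapted for IP6K, with purified enzyme and ATP at 1 mM, which is consumed as the kinase reaction proceeds. IC50 taken from the resulting inhibition data.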
Target sequence in this assay (Q92551 whole entry): as the sequence (Q92551 whole entry, looked up) above

A short description of data set [5]: Half life in mouse microsomes at 1 uM incubated for 5 to 60 mins in presence of NADPH by LC-MS/MS analysis.
Data set [6] has as its target T1, Inositol hexakisphosphate kinase 1. Nature of the data set: Binding affinity to IP6K1 (unknown origin) assessed as change in melting temperature at 11.1 uM by SYPRO orange dye based assay.
Target sequence in this assay (Q92551 whole entry, looked up): as above

What is called half-life is the time needed for the level to fall by half in the phase considered. One may read the ΔTm as the change in melting temperature against a reference sample. In the case of `O=[N+]([O-])c1ccc(CNc2nc(NCc3cccc(C(F)(F)F)c3)nc3[nH]cnc23)cc1`, the half-life at 1 µM in data set [1] was 32 min; in data set [5], 9 min. In data set [2], the solubility result is “Insoluble”. Also, the ΔTm in data set [3] is 3.3 °C; in data set [6], 1.8 °C. Also, in data set [4], the IC50 was over 200 µM.
Turning to `COCCNc1nc(NCCc2c[nH]c3cc(OC)ccc23)nc2[nH]cnc12`, the ΔTm in data set [3] was 4.7 °C; in data set [6], 3.6 °C. Further, the IC50 in data set [4] was 2.75 µM.
`COCCNc1nc(NCCc2c[nH]cn2)nc2[nH]cnc12`: in data set [4], the IC50 is over 200 µM.
Consider `Cc1[nH]c2ccccc2c1CCNc1nc(NCc2ccc(=O)[nH]c2)c2nc[nH]c2n1`, for which, in data set [4], the IC50 is 3.02 µM.
Take `COCCNc1nc(NCCc2c(C)[nH]c3ccccc23)nc2[nH]cnc12`: the IC50 in data set [4] was 1.95 µM.
Take `COCCNc1nc(NCCc2c[nH]c3ccc(C)cc23)nc2[nH]cnc12`: the IC50 in data set [4] is 123 µM.
Regarding `COCCNc1nc(NCCc2ccccc2OC)nc2[nH]cnc12`, the IC50 in data set [4] was 11.2 µM.
As to `N#Cc1ccc(CNc2nc(NCCc3c[nH]c4ccccc34)nc3[nH]cnc23)cc1`, in data set [4], the IC50 is 46.8 µM.
As for `c1ccc2c(CCNc3nc(NCc4ccc5nonc5c4)c4nc[nH]c4n3)c[nH]c2c1`, the IC50 in data set [4] was 151 µM.
In the case of `COCCNc1nc(NCCc2cn(C)c3ccccc23)nc2nc[nH]c12`, in data set [4], the IC50 is 31.6 µM.
Same read-out and setting: with `COCCNc1nc(NCCc2cccc3ccccc23)nc2[nH]cnc12` the figure was 93.3 µM.
With `COCCNc1nc(NCCc2c[nH]c3ccccc23)nc2[nH]cnc12`, the ΔTm in data set [3] was determined as 4.3 °C; in data set [6], 2.4 °C. Moreover, the IC50 in data set [4] was 8.32 µM.
In the case of `COCCNc1nc(NCCc2c[nH]c3ccc(O)cc23)nc2[nH]cnc12`, in data set [4], the IC50 is 31.6 µM.
For `FC(F)(F)c1cccc(CNc2nc(NCc3ccccc3)c3nc[nH]c3n2)c1`, the IC50 in data set [4] is over 200 µM.
`COCCNc1nc(N(C)CCc2c[nH]c3ccccc23)nc2nc[nH]c12`: the IC50 in data set [4] is over 200 µM.
As for `O=c1ccc(CNc2nc(NCCc3c[nH]c4ccccc34)nc3[nH]cnc23)c[nH]1`, the IC50 in data set [4] was 1.74 µM.
As to `COCCNc1nc(NCCc2c[nH]c3ccccc23)nc2c1ncn2C`, the IC50 in data set [4] is over 200 µM.
Regarding `COCCNc1nc(NCCc2ccccc2)nc2[nH]cnc12`, the IC50 in data set [4] is 79.4 µM.
Regarding `COCCNc1nc(NCCc2ccc(F)cc2)nc2[nH]cnc12`, the IC50 in data set [4] was 89.1 µM.
The same measure, in the same setting: with `COCCNc1nc(NCCc2c[nH]c3ccccc23)nc2cc[nH]c12` the figure was over 200 µM.
As to `COCCNc1nc(NCCc2c[nH]c3ccccc23)nc2[nH]ccc12`, the IC50 in data set [4] is over 200 µM.
Turning to `FC(F)(F)c1cccc(CNc2nc(NCCc3ccccc3)c3nc[nH]c3n2)c1`, in data set [4], the IC50 is over 200 µM.
Take `COCCNc1nc(NCCCc2c[nH]c3ccccc23)nc2[nH]cnc12`: the IC50 in data set [4] is 69.2 µM.
On to `COCCNc1nc(NCCc2c[nH]c3ccc(Cl)cc23)nc2[nH]cnc12`, for which the IC50 in data set [4] is 26.9 µM.
In the case of `O=c1cc(CNc2nc(NCCc3c[nH]c4ccccc34)nc3[nH]cnc23)cc[nH]1`, the IC50 in data set [4] is 10 µM.
Still for that read-out and setting: the figure for `COCCNc1nc(NCCc2c[nH]c3ccc(OC)cc23)nc2[nH]cnc12` is 138 µM.
For `COCCNc1nc(NCc2cccc(C(F)(F)F)c2)nc2[nH]cnc12`, in data set [4], the IC50 is 117 µM.
For the molecule `COCCN(C)c1nc(NCCc2c[nH]c3ccccc23)nc2c1ncn2C`, the IC50 in data set [4] is over 200 µM.

The values are drawn from ChEMBL document CHEMBL4396947, “Synthesis and characterization of novel isoform-selective IP6K1 inhibitors” (Bioorg Med Chem Lett, 2019).
